STEP inh = blocks human striatal-enriched tyrosine phosphatase; P54829; recombinant STEP, OMFP fluorogenic substrate, fluorescence; inhibition, % at 20 µM; actives 0.25% (n = 360,000); AID 588621;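 active means inhibition at 20 µM, scaled per plate between control wells, above about 37%, limit read from the data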;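 further: 0% = DMSO with enzyme and substrate and 100% = substrate only without enzyme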
Target sequence (P54829 whole entry, looked up): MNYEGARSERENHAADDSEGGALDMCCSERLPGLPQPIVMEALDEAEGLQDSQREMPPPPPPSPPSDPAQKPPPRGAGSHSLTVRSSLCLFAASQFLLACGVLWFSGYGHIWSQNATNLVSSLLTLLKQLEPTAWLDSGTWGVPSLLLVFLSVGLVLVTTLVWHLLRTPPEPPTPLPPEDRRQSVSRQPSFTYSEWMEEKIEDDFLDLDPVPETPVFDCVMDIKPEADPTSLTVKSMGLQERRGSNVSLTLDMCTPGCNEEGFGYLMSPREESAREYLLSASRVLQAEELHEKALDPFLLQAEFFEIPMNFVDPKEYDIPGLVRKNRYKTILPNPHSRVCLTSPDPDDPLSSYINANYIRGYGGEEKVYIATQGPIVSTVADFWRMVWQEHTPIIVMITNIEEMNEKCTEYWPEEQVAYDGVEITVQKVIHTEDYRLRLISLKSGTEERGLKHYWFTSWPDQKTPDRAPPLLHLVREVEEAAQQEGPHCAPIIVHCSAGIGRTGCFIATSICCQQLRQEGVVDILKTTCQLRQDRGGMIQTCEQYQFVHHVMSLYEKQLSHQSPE
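material = STEP tyrosine phosphatase | reagent = fluorogenic phosphatase substrate OMFP at 25 µM final | doses = single compound dose of 20 µM, 1% DMSO final | schedule = 20 min reaction, room temperature, in the dark | measured by = fluorescence, 480/540 nm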
Scp1 inh = Scp-1 (human) phosphatase inhibition. Q9GZU7. Recombinant Scp1, phosphopeptide, malachite green phosphate absorbance. inhibition, % at 20 µM. actives 0.88% (n = 340,000);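 active means inhibition above about 50% at 20 µM, limit read from the data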;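 further: plate controls were DMSO wells with enzyme for no effect and wells lacking enzyme for full effect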
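Incubation: 45 min enzyme reaction at room temperature / System: truncated SCP-1 phosphatase (76-261aa) / Reagent: Phospho 17-mer peptide substrate / Buffer or medium: Acidic Tris acetate buffer with magnesium and detergent / Signal: absorbance at 630 nm / Doses: one concentration, 20 µM, with 1.0% DMSO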
LMPTP inh = LMPTP (human) inhibition; actives 0.22% (n = 360,000); inhibition, % at 20 µM; recombinant LMPTP-A, OMFP fluorogenic substrate, fluorescence intensity;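 active means compounds that cut the enzyme signal by at least half of the control window in the single-dose screen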;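 further: plate controls were DMSO wells with enzyme plus substrate for no effect and substrate without enzyme for full effect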
Target sequence (P24666 whole entry, looked up): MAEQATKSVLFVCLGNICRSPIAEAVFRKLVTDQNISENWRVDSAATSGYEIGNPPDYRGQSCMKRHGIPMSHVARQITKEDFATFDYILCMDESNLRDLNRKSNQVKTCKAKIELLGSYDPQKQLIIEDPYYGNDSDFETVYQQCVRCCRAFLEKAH
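Assay system: LMPTP-A enzyme. Input: 0.625 nM LMPTP-A final. Probe or stimulus: 400 µM OMFP. Compound dosing: single 20 µM dose. Schedule: 50 min dark incubation at room temperature. Detection: fluorescence intensity of OMFP turnover product. Read-out: percent inhibition versus substrate-only and uninhibited controls. Benchmarks: no-enzyme low control, uninhibited high control.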
SUMO1-SIM PPI = alters human SUMO1 binding to SIM partners. SUMO1 binding to a labelled peptide, TR-FRET, 1 h. inhibition, % at 20 µM. actives 0.33% (n = 360,000). AID 602429; in the data active means inhibition above about 37%
DNMT1 block = inhibitors of human DNMT1 | P26358 | DNMT1 molecular beacon, Hinp1I cleavage, fluorescence | inhibition (reported as % activation of signal), % at 10 µM | actives 0.83% (n = 360,000) | AID 588458; in the data active means inhibition above about 50%
Scp1 confirm = confirmation of human Scp-1 phosphatase inhibitors; actives 61% (n = 2,500); inhibition, % at 20 µM; recombinant SCP-1 catalytic domain, phosphate release, malachite green absorbance; shares compounds with Scp1 inh;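 further: plate controls were DMSO with enzyme for no effect and buffer wells lacking enzyme for full effect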
MG interference = counter-screen for Scp-1 inhibitors: colorimetric interference; Colorimetric interference counterscreen, malachite green absorbance 630 nm; shares compounds with Scp1 inh; 2,500 tested, under 10 active; apparent inhibition (interference), % at 20 µM;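 further: compounds added after enzyme reaction finished so only phosphate colour detection is probed; plate controls were DMSO wells with completed Scp-1 reaction for no effect and substrate wells lacking enzyme for full effect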
Scp-1 Tm shift = Scp-1 (human) binding by thermal shift. thermal shift relative to vanadate control, % at 40 µM. shares compounds with Scp1 inh. actives 25% (n = 1,500). Recombinant SCP1, Sypro Orange thermal shift Tm;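 active means substances whose mean melting-temperature shift, as a percentage of the reference inhibitor's shift, reaches about 5.3%, limit read from the data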;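 further: 0% = Tm of DMSO wells and 100% = Tm with sodium orthovanadate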
Numbers without * were called inactive; . = no result shown. The list is not random: actives were taken first. Their share in the collection is about 1.7%.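 How the source made its calls, unless noted: active means inhibition of at least 30% at 20 µM; inactive means the rest.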

SMILES | STEP inh | Scp1 inh | LMPTP inh | SUMO1-SIM PPI | DNMT1 block | Scp1 confirm | MG interference | others
COC(=O)C[C@H](NC(=O)Cn1cnc2c(SC)nc(N)nc21)C(=O)OC | 1.1 | 4.1 | -0.6 | 0.4 | 3.1 | . | .
NS(=O)(=O)c1ccc(N/N=C/c2ccc(O)cc2O)c([N+](=O)[O-])c1 | -3.7 | -2.5 | 2.5 | -20.3 | -13.2 | . | .
COc1ccccc1N1CCN(S(=O)(=O)c2ccc3c(c2)NC(=O)C(C)S3)CC1 (stereo not drawn) | 1.5 | -6.2 | 1.9 | 0.3 | -1.8 | . | .
CCN1/C(=C2\C(=O)N(c3ccccc3)N=C2C)C=Cc2cc(C)ccc21 | 1.5 | 58.5* | -0.9 | -25.7 | 3.8 | -14.2 | -20.0
COc1ccccc1OCc1nnc(SCC(=O)NCc2ccco2)n1Cc1ccco1 | 8.2 | 94.6* | 2.7 | 11.5 | 42.9 | 87.7* | 2.8 | Scp-1 Tm shift=1.6
COC(=O)C(O)(NC(=O)c1ccncc1)C(F)(F)F (stereo not drawn) | -2.7 | 0.9 | -1.0 | 3.7 | -2.1 | . | .
Cc1cc(-c2n[nH]c(=S)n2/N=C/c2ccc(Cl)c([N+](=O)[O-])c2)n[nH]1 | -3.4 | 0.3 | -1.7 | -1.2 | 12.1 | . | .
Cc1c(/C(O)=C2/C(=O)C(=O)N(CCN3CCOCC3)C2c2ccco2)cnn1-c1ccccc1 (stereo not drawn) | 1.3 | -4.3 | 0.7 | -5.9 | 0.4 | -12.6 | -6.8
Cc1coc2c(C)c3oc(=O)c(CCC(=O)N[C@@H](C)C(=O)N[C@@H](Cc4ccccc4)C(=O)O)c(C)c3cc12 | 43.5* | 104.2* | 22.8 | -2.1 | 19.2 | 63.9* | -17.8 | Scp-1 Tm shift=-32.9
COc1cccc(-c2cc3nc(C)c(C)c(N4CCN(C(=O)c5ccoc5)CC4)n3n2)c1 | 2.9 | . | 3.9 | 7.8 | -5.8 | . | .
O=C(CSc1nc2sc3c(c2c(=O)n1-c1ccccc1)CCCC3)N/N=C/c1ccccc1C(=O)O | 76.2* | 78.4* | 1.0 | 5.0 | 5.1 | 48.9* | -8.2 | Scp-1 Tm shift=-5.0
CCc1ccc(NC(=O)CCc2nc3sc4c(c3c(=O)[nH]2)CCCC4)cc1 | 0.8 | 7.0 | 2.3 | -1.6 | 20.9 | . | .
COc1cccc2cc(C(=O)NC(C)c3ccccc3)c(=O)oc12 (stereo not drawn) | -2.0 | -7.5 | 0.0 | -30.2 | -1.8 | . | .
COc1ccc(NC(=O)C2CCN(S(=O)(=O)c3cccc4nonc34)CC2)c(OC)c1 | 1.7 | 0.7 | 0.6 | -33.2 | 3.7 | . | .
NC1=C([N+](=O)[O-])C(c2ccc(F)cc2)C2=C(CCCC2=O)O1 (stereo not drawn) | -1.5 | -0.8 | -0.9 | -12.8 | 0.7 | . | .
O=C(COc1ncnc2ccccc12)c1ccc(Cl)cc1 | -0.6 | 4.5 | -0.8 | -2.5 | -2.5 | . | .
COc1ccc2c(c1)c(=O)oc1cc(OCC(=O)NC3CCCCC3)ccc12 | 6.3 | 70.5* | 3.7 | -16.9 | 51.7* | 55.6* | -15.3 | Scp-1 Tm shift=-16.0
COC(=O)c1[nH]c2ccccc2c1NC(=O)C(C)N1CC(C)OC(C)C1 (stereo not drawn) | 1.7 | 28.3 | -0.1 | -8.0 | -2.7 | . | .
O=C(CCN1C(=O)/C(=C\c2cccs2)SC1=S)Nc1ccc(C(=O)O)cc1 | 8.2 | 10.0 | 13.8 | -18.5 | 2.1 | . | .
Cc1ccn2c(=O)nc(SCC(=O)NCc3ccccc3)nc2c1 | -0.9 | 86.6* | 16.0 | 10.2 | 2.5 | 60.8* | -12.9 | Scp-1 Tm shift=5.7*
Cc1ccc(OCC(=O)Nc2ccc(CN3CCOCC3)cc2)cc1 | -0.7 | 69.9* | -0.1 | 0.6 | 1.0 | -11.7 | -14.8
O=C(NCc1ccc2c(c1)OCO2)C1CC(=O)N(CCc2ccccc2)C1 (stereo not drawn) | 6.2 | -9.8 | -1.6 | 6.8 | -2.2 | -8.1 | -8.2
C[C@H](CO)N1C[C@H](C)[C@@H](CN(C)C(=O)Nc2ccc(C(F)(F)F)cc2)Oc2ccc(NC(=O)Nc3ccc(C(F)(F)F)cc3)cc2C1=O | -1.0 | -17.6 | 3.8 | 9.0 | -44.3 | . | .
Cc1ccc(-c2onc3ccc(C4OCCO4)cc23)cc1 | 2.9 | -12.5 | 1.3 | -17.9 | -2.0 | . | .
CC(=O)OCC1=C(C(=O)O)N2C(=O)[C@@H](NC(=O)Cc3ccccc3)[C@H]2SC1 | -0.5 | 32.7 | -0.4 | 3.1 | -2.1 | . | .
SMILES | STEP inh | Scp1 inh | LMPTP inh | SUMO1-SIM PPI | DNMT1 block | Scp1 confirm | MG interference | others
CC1Cc2cc(/C=C3/SC(=S)NC3=O)ccc2O1 (stereo not drawn) | 0.9 | 8.2 | 1.8 | -10.4 | -2.1 | . | .
O=C(NCc1ccc(F)cc1)C1CC(=O)N(CCc2ccccc2)C1 (stereo not drawn) | 4.0 | -10.1 | 0.4 | -1.3 | 1.9 | -6.5 | -11.2
c1ccc2c(c1)ccn2CCCN1CCCCC1 | -2.3 | -7.6 | 1.0 | 1.7 | 0.9 | . | .
CCOC(=O)N1CCN(C(=O)C2CC(c3ccccc3OC)=NO2)CC1 (stereo not drawn) | 1.8 | -2.7 | -1.1 | -0.6 | 0.8 | . | .
CCOC(=O)C1CCN(C2CC(=O)N(c3ccc(OCC)cc3)C2=O)CC1 (stereo not drawn) | 0.3 | 52.2* | -1.7 | -2.0 | 0.1 | 15.5 | -0.5
CCN(CC)C(=O)CSc1nc2cc3c(cc2c(=O)n1Cc1ccc(OC)cc1)OCO3 | -0.2 | 6.2 | 0.9 | 1.8 | -1.8 | . | .
CCOc1ccccc1NC(=O)C1=C(C)NC(=S)NC1c1cccs1 (stereo not drawn) | 0.3 | 64.1* | -2.3 | 0.1 | 3.4 | -9.9 | -11.5
O=C(Nc1cc(S(=O)(=O)Nc2ccc(Cl)cc2)ccc1O)c1ccc(S(=O)(=O)N2CCCCCC2)cc1 | 6.3 | 80.6* | 2.9 | 4.9 | -0.5 | 76.7* | -15.1 | Scp-1 Tm shift=9.9*
N#C/C(=C\c1ccc(OC(=O)c2cccs2)cc1)c1nc2ccccc2[nH]1 | 0.4 | 51.5* | 3.5 | -8.0 | -4.0 | 82.5* | -1.3 | Scp-1 Tm shift=3.2
CN(Cc1ccccc1)C(=O)c1ncn(C)c1C(=O)N(C)Cc1ccccc1 | -3.3 | 93.4* | -0.1 | -3.3 | 10.8 | 84.6* | -17.2 | Scp-1 Tm shift=-3.5
Fc1ccc2cnc(-c3ccccc3)c(-c3cccc(C(F)(F)F)c3)c2c1 | 0.0 | 64.6* | 2.5 | 0.0 | 10.6 | 6.3 | -6.0
CCC/C(=N\NC(=O)CNC(=O)/C=C/c1ccco1)c1ccccc1 | 4.1 | 6.1 | -2.3 | -6.3 | 7.6 | . | .
COc1cccc(N=Nc2ccc(O)c3ncccc23)c1 | 1.9 | -9.8 | 3.1 | -10.0 | -7.9 | . | .
O=C(Nc1ccc2c(c1)C(=O)NC2=O)c1cccc(C(F)(F)F)c1 | 4.8 | 88.4* | -2.1 | 8.6 | 25.7 | 52.9* | -10.9 | Scp-1 Tm shift=4.7
C=C1c2cccc(OC)c2O[C@H](C(=O)OCC)[C@@H]1CC(CC)CCCC (stereo partly drawn) | -0.3 | 94.2* | 1.7 | 5.3 | 4.9 | 34.2* | -23.3 | Scp-1 Tm shift=-10.7
